Hits are enriched below; roughly 2% of the tested compounds scored in any of these assays.
T cell HTS – T cell immune modulators affecting CD8 T cell-vesicle binding; AID 2052; 2C CD8+ T cell-vesicle binding, flow cytometry; active compounds read low; 0.068% of 330,000 active; response (vesicle binding), % at 7 µM;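 active = response, share of CD8 T cells binding vesicles, and their 90th percentile fluorescence all below set limits, cut at about 80% in these data, passing the limit was not always enough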;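 also: values below 100% mean blocked vesicle binding to the CD8+ T cells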
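System: murine 2C transgenic CD8+ T lymphocytes; also added: QL9-loaded Drosophila micro-vesicles; times: binding 1.5 h at 37 °C; measured by: flow cytometry, PE anti-B7-1 (FL2) versus Alexa647 anti-CD8 (FL8), PFA-fixed; control set: Peptide-free naked vesicles (low) and QL9 vesicles with 0.7% DMSO vehicle (high)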
NR2E3 ag-1 – human photoreceptor-specific nuclear receptor agonism; CHO-S Gal4-NCOR/VP16-NR2E3 two-hybrid, luciferase; Q9Y5X4; AID 602229; inhibition of corepressor binding, % at 3.98 µM; 0.35% of 360,000 active;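 active = inhibition above the mean of all tested compounds plus 3 SD, cut at about 70% in these data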;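 also: higher means lower luciferase signal from less NR2E3 corepressor binding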
Target sequence (Q9Y5X4 whole entry, looked up, the tested form may be a part): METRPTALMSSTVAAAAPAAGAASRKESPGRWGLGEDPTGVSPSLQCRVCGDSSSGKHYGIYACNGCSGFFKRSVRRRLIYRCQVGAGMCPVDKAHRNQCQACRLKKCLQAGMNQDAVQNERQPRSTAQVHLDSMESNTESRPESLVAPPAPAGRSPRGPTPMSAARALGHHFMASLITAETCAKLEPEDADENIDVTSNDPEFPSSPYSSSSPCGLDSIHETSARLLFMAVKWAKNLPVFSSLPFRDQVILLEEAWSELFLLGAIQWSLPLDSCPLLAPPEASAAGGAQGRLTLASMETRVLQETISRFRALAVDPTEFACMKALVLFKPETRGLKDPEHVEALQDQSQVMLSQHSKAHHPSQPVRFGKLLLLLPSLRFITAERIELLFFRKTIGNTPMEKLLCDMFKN
NR2E3 ag-2 – agonists of human nuclear receptor NR2E3; GST-NR2E3/biotin-RetCOR TR-FRET, 1536-well; inhibition of corepressor binding, % at 4.78 µM; 0.12% of 320,000 active; AID 2300;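 active = percent inhibition above the cutoff of mean plus 3 SD of all tested compounds, set per screening campaign, cut at about 20% in these data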
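Material: NR2E3–RetCOR corepressor complex / Amount: 1.35 nM GST-NR2E3 / Medium: Tris pH 7.5 / Compound: single nominal compound dose of 4.8 µM / Incubation: 5 h at 4 °C / Technique: TR-FRET, Eu(K)-anti-GST donor, streptavidin-D2 acceptor, ex 340, em 617/671 nm / Read-out basis: percent loss of FRET ratio relative to control wells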
Myeloid diff MLP – myeloid differentiation induction. ER-HoxA9 myeloid progenitors, lysozyme-GFP differentiation, flow cytometry. 1% of 360,000 active. AID 624256. calls only at 10 µM;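 active = normalized GFP-positive differentiation at or above the plate's own cutoff, the solvent-only control mean plus 3 SD; inconclusive = no clear call, values can overlap the other calls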;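 also: cells exposed to compound for four days before flow analysis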
FXN GAA850 act – activators of GAA850 frataxin (FXN) promoter | HEK293 lucGAA850 FXN promoter luciferase reporter, 24 h; percent of 10 µM SAHA response | activation, % at 6 µM | 0.56% of 360,000 active | AID 540364;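 active = activation above the average of all compounds screened plus 3 SD, cutoff fixed separately per campaign, cut at about 7.5% in these data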
NR2E3 ag confirm – confirmation of human NR2E3 agonists. shares compounds with NR2E3 ag-1. CHO-S mammalian two-hybrid NR2E3-NCOR, luciferase luminescence. inhibition, % at 3.98 µM. 51% of 2,300 active. AID 624378;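 active = average inhibition above a cutoff equal to the mean inhibition of all tested compounds plus one SD, cut at about 70% in these data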
VP16 counter – reduces GAL4-VP16 reporter signal in NR2E3 counterscreen; inhibition, % at 3.98 µM; CHO-S GAL4-VP16 luciferase reporter, luminescence; 29% of 2,300 active; AID 624379; shares compounds with NR2E3 ag-1;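 active = mean inhibition above a cutoff equal to the average over all tested compounds plus one standard deviation, cut at about 70% in these data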;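 also: luciferase from a UAS reporter driven by GAL4-VP16 transactivation; higher means less reporter light so more repression of VP16 activity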
Large screens that a line does not name were inactive (follow-up assays come after a bar, where shown).

CN1CCc2c(sc(NC(=O)c3ccc([N+](=O)[O-])o3)c2C(N)=O)C1	Myeloid diff MLP inconclusive | NR2E3 ag confirm inactive | VP16 counter inactive
COc1cc(NS(=O)(=O)c2ccc(-n3cccn3)cc2)cc(OC)c1	none (no result: T cell HTS, NR2E3 ag-2) | NR2E3 ag confirm inactive | VP16 counter inactive
COc1ccc(/C=C2/C(=O)N(c3nc4ccccc4s3)N=C2CSc2ccc(Cl)cc2)cc1	none
CCCCCCCCCCCCCCCC(=O)OC(CC(=O)O)C[N+](C)(C)C (configuration not stated)	none
CCOC(=O)C1=Nc2ccccc2C1=[N+]=[N-]	NR2E3 ag-1 97, Myeloid diff MLP inconclusive | NR2E3 ag confirm inactive | VP16 counter 79
Cc1cc(C)c2nc3sc(=Cc4ccc(-c5ccccc5C(=O)O)o4)c(=O)n3c2c1	none (no result: T cell HTS, NR2E3 ag-2)
CC(C)(C)c1ccc(C(=O)O/N=C(\N)c2ccccn2)cc1	NR2E3 ag-1 105.8 | NR2E3 ag confirm 88.7 | VP16 counter 76.2
CC(=O)N1c2ccc(S(=O)(=O)NCC3CCC(C(=O)Nc4cc(C)ccn4)CC3)cc2CC1C (configuration not stated)	none | NR2E3 ag confirm inactive | VP16 counter inactive
COc1ccc(CNC(=O)c2cccc3c(-c4cccc(C(N)=O)c4)coc23)cc1OC	none (no result: T cell HTS, NR2E3 ag-2) | NR2E3 ag confirm inactive | VP16 counter inactive
Nc1nc(-c2ccccn2)nc(N)c1Cc1c(F)cccc1Cl	NR2E3 ag-1 86 | NR2E3 ag confirm 98 | VP16 counter inactive
COc1cnc(-c2ccccn2)nc1Oc1c(C)cccc1C	none | NR2E3 ag confirm inactive | VP16 counter inactive
CC(=O)N1c2ccc(S(=O)(=O)NCCc3ccccc3)cc2CC1C (configuration not stated)	NR2E3 ag-1 72.9 | NR2E3 ag confirm inactive | VP16 counter inactive
Cc1cc(OCC(=O)N2CCc3ccccc3C2)c(C)cc1Br	none (no result: NR2E3 ag-2)
CC(C)NC(=S)N/N=C/c1cc(Br)ccc1O	NR2E3 ag-1 72 | NR2E3 ag confirm inactive | VP16 counter inactive
COCC(=O)Oc1cc(-c2ccc(C)cc2C)c(OC(=O)COC)c(-c2ccc(C)cc2C)c1	none (no result: T cell HTS, NR2E3 ag-2, Myeloid diff MLP) | NR2E3 ag confirm inactive | VP16 counter inactive
CSc1ccc(S(=O)(=O)Nc2ccc(N3CCOCC3)c(Cl)c2)cc1	none | NR2E3 ag confirm inactive | VP16 counter inactive
COc1ccc(-c2ccc(=O)n(Cc3ccccc3)n2)cc1	none
CN(Cc1ccccc1)N=Nc1ccccc1	none (no result: T cell HTS, NR2E3 ag-2)
COc1cc(CCC(C)=O)ccc1OC(=O)c1c(F)cccc1Cl	none
Cc1nc2ccccc2cc1OCc1ccccc1	NR2E3 ag-1 73 | NR2E3 ag confirm 70 | VP16 counter inactive
CCCCC(=O)N1CCN(c2nc3ccc(Cl)cc3s2)CC1	none | NR2E3 ag confirm inactive | VP16 counter inactive
Cc1nn(C)c(C)c1/C=C/C(=O)c1ccc(Cl)cc1Cl	NR2E3 ag-1 75.7 | NR2E3 ag confirm 99.6 | VP16 counter 85.0
Cc1cccc(C)c1NC(=S)NC(=O)c1cccc(Cl)c1	none (no result: T cell HTS, NR2E3 ag-2, FXN GAA850 act)
Cc1nn(C)c(C)c1CN(C)S(=O)(=O)c1ccc2ccccc2c1	NR2E3 ag-1 85 | NR2E3 ag confirm 96 | VP16 counter 86
CC1=C(C(=O)NC2CCCc3c2cnn3-c2ccc(F)cc2F)OCCO1 (configuration not stated)	none | NR2E3 ag confirm inactive | VP16 counter inactive
CCOP(=O)(OCC)C(NC(=O)Nc1ccc(Cl)cc1)C(N)=O (configuration not stated)	none
Cc1cccc(Nc2nc(N3CCOCC3)nc(N3CCOCC3)n2)c1	none (no result: Myeloid diff MLP) | NR2E3 ag confirm inactive | VP16 counter inactive
O=S(=O)(c1cccc(NC(=S)N2CCN(c3cccc(Cl)c3)CC2)c1)C(F)F	none | NR2E3 ag confirm 80.1 | VP16 counter inactive
Cn1cc([N+](=O)[O-])c(C(=O)Nc2nc(-c3ccc(Cl)cc3)cs2)n1	NR2E3 ag-1 71 | NR2E3 ag confirm inactive | VP16 counter inactive
COc1ccc(NC(=O)N2CCN(C(=O)Nc3ccc(OC)cc3)CC2)cc1	none
Cc1csc2ncnc(NCCc3ccccn3)c12	NR2E3 ag-1 71 | NR2E3 ag confirm 90 | VP16 counter 77
O=C(NCc1ccccc1)c1cc(C2CCCN(S(=O)(=O)c3cccs3)C2)on1 (configuration not stated)	none (no result: T cell HTS, NR2E3 ag-2)
O=C(Nc1cc(C(F)(F)F)ccc1N1CCOCC1)c1ccco1	NR2E3 ag-1 103.1 | NR2E3 ag confirm inactive | VP16 counter inactive
COc1ccc(Cl)cc1Cn1c(C)c(C(=O)NCc2ccc(F)cc2)sc1=O	none (no result: T cell HTS, NR2E3 ag-2) | NR2E3 ag confirm inactive | VP16 counter inactive
CN(C)c1nc(-c2ccccn2)nnc1-c1ccccc1	none
CC(C)(CC(=O)O)CC(=O)N1CCN(c2nc3ccc(Cl)cc3s2)CC1	none
O=[N+]([O-])c1ccc(COc2cccc(CNc3ccc(Br)cc3)c2)cc1	none
CC(=O)c1ccccc1C(=O)N1CCCC(CNC(=O)c2ccc(F)cc2)C1 (configuration not stated)	none (no result: T cell HTS, NR2E3 ag-2)
Cc1cccc(-n2ncc3c2CCCC3NC(=O)C2(C(N)=O)CC2)c1C (configuration not stated)	NR2E3 ag-1 78 | NR2E3 ag confirm 77 | VP16 counter inactive
COCCN1CCN(C(=O)c2ccc3nc(Cc4ccc(OC)c(OC)c4)oc3c2)CC1	none | NR2E3 ag confirm inactive | VP16 counter inactive
CCN(C(=O)CCNC(=O)Cn1cnc2ccccc2c1=O)c1cccc(Cl)c1	none
CC1Cc2cc(S(=O)(=O)NCCc3ccccc3)ccc2N1C(=O)C1CC1 (configuration not stated)	none | NR2E3 ag confirm 71.3 | VP16 counter inactive
CCC(=O)N1CCc2cc(S(=O)(=O)CCC(=O)N3CCN(c4ccc(Cl)cc4)CC3)ccc21	none | NR2E3 ag confirm inactive | VP16 counter inactive
COCCn1c(SCC(=O)c2c[nH]c3ccccc23)nnc1-c1ccncc1	none
CCCn1c(SCC(=O)NC2CCCC2)nnc1C(C)C	none (no result: Myeloid diff MLP)
COc1ccccc1NC(=S)NNC(=O)c1ccc(Cl)cc1Cl	none | NR2E3 ag confirm inactive | VP16 counter inactive
CC(C)(C)C(=O)COc1ccccc1[N+](=O)[O-]	none
CCCCNc1c(-c2ccc(SC3CCCCC3)c(OC)c2)nc2ccc(C)cn12	none (no result: NR2E3 ag-2)
CC(C)(C)c1ccccc1NC(=O)Nc1nc(C(N)c2ccccc2Cl)cs1 (configuration not stated)	none (no result: T cell HTS, NR2E3 ag-2)
CCCCNc1c(-c2ccc(OC)c(SC3CCCCC3)c2)nc2ccc(C)cn12	Myeloid diff MLP inconclusive (no result: NR2E3 ag-2) | NR2E3 ag confirm inactive | VP16 counter inactive

From PubChem
